# Measured values from ChEMBL document CHEMBL1155784, “Aromatic 2-chloroethyl urea derivatives and bioisosteres. Part 2: Cytocidal activity and effects on the nuclear translocation of thioredoxin-1, and the cell cycle progression” (2008).
# Calls of active or inactive are those of the source. The calls are words filed in the database; no cut-off is given here.
# Assays:
# [1] = test system: HT-29; assay: Growth inhibition of human HT29 cells after 48 hrs by sulforhodamine B assay; type: functional; conditions: for GI50: HT-29, 48 h
# How it was run: (§1)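 NCI-style sulforhodamine B assay. HT-29 (5×10³), M21 or MCF-7 (3.5×10³) cells were grown 24 h, then given DMSO-solubilized drug at 100 to 0.7 µM final (DMSO <0.5%) for 48 h. Fixed in cold 10% TCA, stained with 0.1% SRB, read at 585 nm after subtracting a day-0 plate. Inhibition is relative to DMSO controls; GI50 from at least triplicate runs.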
# [2] = test system: M21; assay: Growth inhibition of human M21 cells after 48 hrs by sulforhodamine B assay; type: functional; conditions: for GI50: M21, 48 h; how it was run: as §1
# [3] = test system: MCF7; assay: Growth inhibition of human MCF7 cells after 48 hrs by sulforhodamine B assay; type: functional; conditions: for GI50: MCF7, 48 h; how it was run: as §1
# [4] = test system: M21; assay: Inhibition of nuclear translocation of thioredoxin 1 in human M21 cells at 50 uM after 18 hrs by immunocytochemistry; type: functional, cell-based
# How it was run: (§2)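 M21 cells seeded on fibronectin-coated coverslips, held 18 h at 37 °C, then treated with compounds (5–50 µM; reference agents 0.1–40 µM) or 0.1% DMSO. Fixed in 3.7% formaldehyde, permeabilized with 0.1% saponin, and blocked in 3% BSA. Stained 1 h at 37 °C with anti-thioredoxin-1 monoclonal (1/200), then with Alexa-488 anti-mouse IgG plus DAPI for nuclei.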
# [5] = test system: M21; assay: Inhibition of nuclear translocation of thioredoxin 1 in human M21 cells at 25 uM after 18 hrs by immunocytochemistry; type: functional, cell-based; how it was run: as §2
# [6] = test system: MCF7; assay: Cell cycle arrest in human MCF7 cells assessed as S phase accumulation at 2 times GI50 after 24 hrs by flow cytometry
# [7] = test system: MCF7; assay: Cell cycle arrest in human MCF7 cells assessed as G2/M phase accumulation at 2 times GI50 after 24 hrs by flow cytometry
# [8] = test system: MCF7; assay: Cell cycle arrest in human MCF7 cells assessed as G0/G1 phase accumulation at 2 times GI50 after 24 hrs by flow cytometry
# [9] = test system: MCF7; assay: Cell cycle arrest in human MCF7 cells assessed as […] phase accumulation at 2 times GI50 after 24 hrs by flow cytometry; type: functional
# [10] = test system: MCF7; assay: Cell cycle arrest in human MCF7 cells assessed as S phase accumulation at 2 times GI50 after 24 hrs by flow cytometry; type: functional
# [11] = test system: MCF7; assay: Cell cycle arrest in human MCF7 cells assessed as G2/M phase accumulation at 2 times GI50 after 24 hrs by flow cytometry; type: functional
# [12] = test system: M21; assay: Inhibition of nuclear translocation of thioredoxin 1 in human M21 cells at 5 uM after 18 hrs by immunocytochemistry; type: functional, cell-based; how it was run: as §2
Structure (SMILES),GI50 [1] [µM],GI50 [2] [µM],GI50 [3] [µM],Activity [4],Activity [6] [%],Activity [7] [%],Activity [8] [%],Activity [12],also measured
CCNC(=O)Nc1ccc(OC2CCCCC2)cc1,–,–,–,–,–,–,–,–,Activity [1]: inactive; Activity [2]: inactive; Activity [3]: inactive
C1COC(NC2C3CC4CC(C3)CC2C4)=N1 (stereo not given),53.4,60.7,24.1,Active,–,–,–,–,–
c1cc(NC2=NCCO2)cc(OC2CCCCCC2)c1,6.9,14.4,14.8,Active,28,24,48,–,Activity [5]: Active
O=C(NCCCl)Nc1cccc(OC2CCCC2)c1,–,–,–,Active,–,–,–,–,Activity [9]: 64%; Activity [10]: 24%; Activity [11]: 12%
Ic1ccc(NC2=NCCO2)cc1,–,–,–,–,10,76,14,Active,–
O=C(NCCCl)Nc1cccc(OC2CCCCC2)c1,–,–,–,Active,–,–,–,–,Activity [9]: 59%; Activity [10]: 33%; Activity [11]: 8%
O=C(CCl)NC(=O)Nc1ccc(-c2ccccc2)cc1,2.3,1.4,3.9,–,–,–,–,Active,–
O=C(CCl)NC(=O)Nc1ccc(OC2CCCC2)cc1,3.1,2.9,3.9,–,33,9,58,Active,–
c1cc(OC2CCCC2)ccc1NC1=NCCO1,16.1,21.1,23.1,Active,23,7,70,–,–
O=C(CCl)NC(=O)Nc1ccc(Oc2ccccc2)cc1,3.6,4.2,4.2,–,–,–,–,inactive,–
O=C(CCl)NC(=O)Nc1ccc(OCc2ccccc2)cc1,2.6,5.1,4.6,–,–,–,–,inactive,–
CCNC(=O)Nc1ccc2c(c1)CCC2,–,–,–,–,–,–,–,–,Activity [1]: inactive; Activity [2]: inactive; Activity [3]: inactive
Cc1ccc(NC(=O)NC(=O)CCl)cc1,–,–,–,–,–,–,–,Active,–
c1ccc(Oc2cccc(NC3=NCCO3)c2)cc1,5.5,9.6,12.2,inactive,–,–,–,–,Activity [5]: inactive
c1ccc2cc(NC3=NCCO3)ccc2c1,2,3.5,4.5,Active,–,–,–,Active,–
O=C(NCCCl)Nc1cccc(Oc2ccccc2)c1,–,–,–,inactive,–,–,–,–,–
O=C(CCl)NC(=O)Nc1cccc(Oc2ccccc2)c1,5.2,5.3,8.1,–,–,–,–,Active,–
O=C(CCl)NC(=O)NC1c2ccccc2-c2ccccc21,–,–,–,–,–,–,–,inactive,–
c1ccc(-c2ccc(NC3=NCCO3)cc2)cc1,5.8,8.8,10.6,Active,–,–,–,–,Activity [5]: Active
c1ccc(COc2ccc(NC3=NCCO3)cc2)cc1,10.3,15.9,11.1,Active,–,–,–,–,Activity [5]: Active
c1cc(NC2=NCCO2)cc(OC2CCCCC2)c1,4.4,12,15.9,Active,19,38,43,–,Activity [5]: Active
c1cc(C2CCCCC2)ccc1NC1=NCCO1,12.8,17.8,17.5,Active,16,11,73,–,–
O=C(CCl)NC(=O)Nc1ccc(C2CCCCC2)cc1,2.3,0.9,1.5,–,51,24,25,Active,–
O=C(NCCCl)Nc1ccc(OC2CCCCC2)cc1,–,–,–,Active,–,–,–,–,Activity [9]: 57%; Activity [10]: 29%; Activity [11]: 14%
O=C(CCl)NC(=O)Nc1ccc(OC2CCCCC2)cc1,3.1,5,4.7,–,20,10,70,Active,–
c1cc(OC2CCCCCC2)ccc1NC1=NCCO1,16.6,27.1,26.8,Active,14,4,82,–,–
O=C(NCCCl)Nc1ccc(-c2ccccc2)cc1,8.3,14.5,42,Active,–,–,–,–,Activity [5]: Active

Structure (SMILES),GI50 [1] [µM],GI50 [2] [µM],GI50 [3] [µM],Activity [4],Activity [6] [%],Activity [7] [%],Activity [8] [%],Activity [12],also measured
CC(C)(C)c1ccc(NC(=O)NC(=O)CCl)cc1,–,–,–,–,20,19,61,Active,–
O=C(CCl)NC(=O)Nc1ccc(I)cc1,–,–,–,–,22,10,68,Active,–
O=C(NCCCl)Nc1ccc(OCc2ccccc2)cc1,37.5,–,79.7,inactive,–,–,–,–,Activity [2]: inactive
c1cc2c(cc1NC1=NCCO1)CCC2,–,–,–,Active,–,–,–,–,Activity [5]: Active
c1ccc(COc2cccc(NC3=NCCO3)c2)cc1,0.8,1.5,2.6,–,–,–,–,inactive,–
O=C(NCCCl)NC1c2ccccc2-c2ccccc21,–,–,–,Active,–,–,–,–,–
O=C(CCl)NC(=O)Nc1ccc2c(c1)CCC2,–,–,–,–,–,–,–,Active,–
O=C(CCl)NC(=O)Nc1ccc(OC2CCCCCC2)cc1,2.3,5,3.6,–,30,11,59,Active,–
c1ccc2c(c1)-c1ccccc1C2NC1=NCCO1,–,–,–,Active,–,–,–,–,–
O=C(NCCCl)NC1C2CC3CC(C2)CC1C3 (stereo not given),50.6,–,11.3,inactive,–,–,–,–,Activity [2]: inactive
Cc1ccc(NC(=O)NCCCl)cc1,–,–,–,Active,–,–,–,–,–
O=C(CCl)NC(=O)Nc1cccc(OCc2ccccc2)c1,6.5,4.5,6.2,–,–,–,–,inactive,–
O=C(CCl)NC(=O)Nc1cccc(OC2CCCCCC2)c1,6.9,4.2,7.2,–,31,11,58,Active,–
c1cc(OC2CCCCC2)ccc1NC1=NCCO1,12.6,20.8,19.1,Active,13,5,82,–,–
c1ccc(Oc2ccc(NC3=NCCO3)cc2)cc1,2,3.1,3.5,inactive,–,–,–,inactive,–
CCNC(=O)Nc1ccc(C2CCCCC2)cc1,–,–,–,–,–,–,–,–,Activity [1]: inactive; Activity [2]: inactive; Activity [3]: inactive
O=C(CCl)NC(=O)Nc1ccc2ccccc2c1,4.9,3.7,7.6,–,–,–,–,inactive,–
O=C(CCl)NC(=O)Nc1cccc(OC2CCCCC2)c1,3.8,2.7,6.3,–,20,7,73,Active,–
c1cc(NC2=NCCO2)cc(OC2CCCC2)c1,52.2,76.9,62.1,Active,17,6,77,–,–
Cc1ccc(NC2=NCCO2)cc1,–,–,–,inactive,–,–,–,–,–
CC(C)(C)c1ccc(NC2=NCCO2)cc1,–,–,–,–,11,74,15,inactive,–
Cc1ccc(NC(=O)NC(=O)CCl)cc1C,–,–,–,–,–,–,–,inactive,–
O=C(CCl)NC(=O)Nc1cccc(OC2CCCC2)c1,3.1,3.5,6.2,–,34,13,53,Active,–
O=C(NCCCl)Nc1ccc2c(c1)CCC2,–,–,–,–,–,–,–,–,Activity [5]: Active
CCNC(=O)Nc1cccc(OC2CCCCCC2)c1,–,–,–,–,–,–,–,–,Activity [1]: inactive; Activity [2]: inactive; Activity [3]: inactive
O=C(CCl)NC(=O)NC1C2CC3CC(C2)CC1C3 (stereo not given),5.1,3.2,6.2,–,–,–,–,–,–
